Consider 17 compounds from ChEMBL document CHEMBL3244081, “Potential antitumor agents. 31. Quantitative structure-activity relationships for the antileukemic bis(guanylhydrazones)” (1979).

The nature of assay [1]: Binding affinity to DNA (unknown origin) assessed as decrease in velocity of L1210 DNA-dependent DNA polymerase reaction.
Assay [2] can be described thus: Displacement of ethidium from poly[d(A-T)]-poly[d(A-T)] DNA (unknown origin) by fluorimetric assay. In short, it runs like this:
(§1)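 Relative binding to the synthetic duplex polymers was measured as fluorimetric displacement of bound ethidium, following the method of the earlier studies. Compounds were made up as 2 mM aqueous stock solutions, either from weighed salts or, where material was scarce, with the concentration set from published UV absorbance data before final dilution.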

Assay [3] can be described thus: Displacement of ethidium from poly[d(G-C)]-poly[d(G-C)] DNA (unknown origin) by fluorimetric assay. The method, boiled down: as §1
The subject of assay [4] is L1210. In words: Anti-leukemic activity against mouse L1210 cells allografted in ip dosed DBA2 mouse assessed as optimum drug dose required for the effect administered qd for 1 to 4 days. The class given is functional.
The test system of assay [5] is L1210. Put plainly: Anti-leukemic activity against mouse L1210 cells allografted in ip dosed DBA2 mouse assessed as increase in host lifespan administered qd for 1 to 4 days. It counts as functional.

On to `N=C(N)N/N=C/c1ccc(NC(=O)Nc2ccc(/C=N/NC(=N)N)cc2)cc1`, for which the logIC50 in assay [1] was 1.95. For the same compound, the C50 in assay [2] was 0.3 µM; in assay [3] it was 0.69 µM. Further, the log optimum dose in assay [4] is on record as 1.48. Further, the “log(activity)” value in assay [5] was 2.08.
As to `N=C(N)N/N=C/C/C=N/NC(=N)N`, in assay [1], the logIC50 was greater than 3. Further, in assay [4], the log optimum dose is given as 2.3. The “log(activity)” value in assay [5] is less than 1.4.
Turning to `Cl.N=C(N)N/N=C/c1ccc(-c2ccc(/C=N/NC(=N)N)cc2)cc1`, the logIC50 in assay [1] stood at 1.6. Moreover, the C50 in assay [2] stood at 0.14 µM; in assay [3] it was 1 µM. Also, in assay [4], the log optimum dose was 1.3. Besides, the “log(activity)” value in assay [5] is 1.63.
With `CC(/C=N/N(C)C(=N)N)=N\N(C)C(=N)N`, in assay [1], the logIC50 is greater than 3. Besides, the C50 is 103 µM in assay [2] and 379 µM in assay [3]. For the same compound, the log optimum dose in assay [4] is recorded as 2.18. For the same compound, in assay [5], the “log(activity)” value was less than 1.4.
In the same order, the values of `CCC(/C=N/NC(=N)N)=N\NC(=N)N.Cl` are 2.87, 112 µM, 248 µM, 2 and less than 1.4.
In the same order, the values of `C/C(=N\NC(=N)N)c1ccc(NC(=O)Nc2ccc(/C(C)=N/NC(=N)N)cc2)cc1` are 1.95, 0.43 µM, 1.3 µM, 1.4 and 2.47.
In the same order, the values of `CC(=N\NC(=N)N)/C(C)=N/NC(=N)N` are 2.7, 14 µM, 51 µM, 2.18 and less than 1.4.
For the compound `C/C(=N\NC(=N)N)c1cccc(NC(=O)Nc2cccc(/C(C)=N/NC(=N)N)c2)c1`, the logIC50 in assay [1] was found to be 1.6. For the same compound, the C50 came to 0.42 µM in assay [2] and 1.6 µM in assay [3]. Further, the log optimum dose in assay [4] is 1.48. Further, the “log(activity)” value in assay [5] is 2.1.
In the same order, the values of `C/C(=N\NC(=N)N)c1ccc(NC(=N)Nc2ccc(/C(C)=N/NC(=N)N)cc2)cc1` are 1.6, 0.08 µM, 0.2 µM, 0.7 and 1.82.
With `Cl.N=C(N)N/N=C/c1ccc(/C=N/NC(=N)N)cc1`, the logIC50 in assay [1] was found to be 1.9. Further, the C50 in assay [2] amounted to 2.9 µM; in assay [3], 7.6 µM. For the same compound, the log optimum dose in assay [4] is listed as 1.6. For the same compound, the “log(activity)” value in assay [5] is on record as 1.84.
On to `N=C(N)NCCCCCCCCCCNC(=N)N` [SYNTHALIN], for which the logIC50 in assay [1] was greater than 3. Also, the C50 in assay [2] came out at 127 µM; in assay [3], 191 µM. Further, in assay [4], the log optimum dose was determined as 0.6. For the same compound, in assay [5], the “log(activity)” value was found to be 2.11.
In the same order, the values of `N=C(N)c1ccc(/C=C/c2ccc(C(=N)N)cc2O)cc1` [HYDROXYSTILBAMIDINE] are 1.6, 1.2 µM, 6.7 µM, 1.87 and 1.85.
In the same order, the values of `CNC(=N)N/N=C/C(C)=N/NC(=N)NC` are 2.81, 27 µM, 111 µM, 2.3 and less than 1.4.
With `C/C(=N\NC(=N)N)c1ccc(NC(=S)Nc2ccc(/C(C)=N/NC(=N)N)cc2)cc1`, the logIC50 in assay [1] stood at 2.11. Further, the C50 is 1.2 µM in assay [2] and 3.4 µM in assay [3]. Further, the log optimum dose in assay [4] turned out to be 1.4. The “log(activity)” value in assay [5] is 1.97.
The corresponding values for `CC(/C=N/NC(=N)N)=N\NC(=N)N` [MITOGUAZONE] are 2.85, 34 µM, 128 µM, 1.7 and 2.
In the same order, the values of `N=C(N)N/N=C/CCC/C=N/NC(=N)N` are greater than 3, 70 µM, 81 µM, 1.87 and less than 1.4.
Take `N=C(N)NN=C1C=CC(=NNC(=N)N)C=C1`: in assay [1], the logIC50 was 2.85. For the same compound, the C50 in assay [2] stood at 22 µM; in assay [3], 200 µM. The log optimum dose in assay [4] amounted to 1.88. The “log(activity)” value in assay [5] was less than 1.4.
